{"source": "ChEMBL document CHEMBL1121898", "about": "“Potential antiestrogens. Synthesis and evaluation of mammary tumor inhibiting activity of 1,2-dialkyl-1,2-bis(3'-hydroxyphenyl)ethanes” (1981)", "key": {"Rattus norvegicus [1]": {"organism": "Rattus norvegicus", "experiment": "Percent unchanged tumor size of DMBA-induced hormone-dependent mammary carcinoma tumors in rats at 2.25 mg", "type": "functional"}, "Rattus norvegicus [2]": {"organism": "Rattus norvegicus", "experiment": "Partial remission of DMBA-induced hormone-dependent mammary carcinoma tumors in ovariectomised rats", "type": "functional", "procedure,_shortened": "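DMBA-induced, hormone-dependent mammary adenocarcinoma in SD rats, with ovariectomy as the treatment. Rats bearing at least one tumor >140 mm² were placed in groups of ten. Tumors were counted at the start and as new tumors. Responses were scored as complete remission, partial remission (≥50% size reduction), no change or progression, with % change in tumor area and body weight.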"}, "[3]": {"target": "T1, Estrogen receptor (Mus musculus) (UniProt O08537+P19785)", "T1 sequence (O08537 whole entry, looked up)": "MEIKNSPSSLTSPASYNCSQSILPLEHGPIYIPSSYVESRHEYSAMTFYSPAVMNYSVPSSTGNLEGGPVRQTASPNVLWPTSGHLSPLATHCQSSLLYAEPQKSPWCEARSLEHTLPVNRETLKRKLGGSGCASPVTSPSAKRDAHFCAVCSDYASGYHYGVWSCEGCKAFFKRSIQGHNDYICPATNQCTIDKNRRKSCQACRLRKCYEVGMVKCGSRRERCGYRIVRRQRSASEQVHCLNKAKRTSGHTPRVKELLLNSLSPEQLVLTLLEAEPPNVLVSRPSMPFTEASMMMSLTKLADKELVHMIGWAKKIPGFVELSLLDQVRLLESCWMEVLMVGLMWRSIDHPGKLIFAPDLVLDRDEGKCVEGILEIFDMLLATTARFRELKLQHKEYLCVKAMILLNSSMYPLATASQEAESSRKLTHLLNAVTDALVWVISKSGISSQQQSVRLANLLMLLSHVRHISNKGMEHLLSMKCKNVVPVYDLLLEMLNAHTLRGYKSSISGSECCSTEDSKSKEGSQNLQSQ", "T1 sequence (P19785 whole entry, looked up)": "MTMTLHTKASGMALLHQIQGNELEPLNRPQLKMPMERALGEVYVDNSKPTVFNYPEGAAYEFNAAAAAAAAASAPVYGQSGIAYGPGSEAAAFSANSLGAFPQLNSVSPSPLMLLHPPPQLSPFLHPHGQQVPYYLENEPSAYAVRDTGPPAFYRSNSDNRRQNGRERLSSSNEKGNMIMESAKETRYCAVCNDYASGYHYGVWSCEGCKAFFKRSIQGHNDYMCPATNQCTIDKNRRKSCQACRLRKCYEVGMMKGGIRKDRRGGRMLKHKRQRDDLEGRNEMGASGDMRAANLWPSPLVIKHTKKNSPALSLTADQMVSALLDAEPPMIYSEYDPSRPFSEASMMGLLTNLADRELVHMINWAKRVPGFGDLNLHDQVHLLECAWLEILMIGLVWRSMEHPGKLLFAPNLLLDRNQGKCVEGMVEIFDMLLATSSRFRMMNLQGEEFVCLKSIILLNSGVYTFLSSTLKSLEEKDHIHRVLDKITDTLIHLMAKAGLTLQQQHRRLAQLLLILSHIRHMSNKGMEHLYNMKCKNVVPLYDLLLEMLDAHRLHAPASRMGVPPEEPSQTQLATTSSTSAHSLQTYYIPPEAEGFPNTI", "experiment": "Estrogenic activity in uterotrophic test in mice at 9 ug", "type": "functional", "procedure,_shortened": "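Immature (20-day-old) female NMRI mice, 14.5 ± 1.2 g, randomized into groups of 10. Given the test compound sc daily for 3 days in 0.1 mL olive oil. Uteri removed 24 h after the last injection; uterine weight taken as the read-out, means ± SD. Dose in μg.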"}, "Rattus norvegicus [4]": {"organism": "Rattus norvegicus", "experiment": "Complete remission of DMBA-induced hormone-dependent mammary carcinoma tumors in rats at 4.5 mg", "type": "functional", "procedure,_shortened": "(§1)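 Female SD rats bearing DMBA-induced, hormone-dependent mammary adenocarcinoma, with at least one tumor >140 mm², were grouped in tens. Dosing was sc per kg body weight: a single dose daily Monday–Thursday and a double dose Friday. Ovariectomy served as the comparison arm. Complete remission was defined as a tumor no longer palpable. Body weight and tumor area changes were also recorded.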"}, "Rattus norvegicus [5]": {"organism": "Rattus norvegicus", "experiment": "Complete remission of DMBA-induced hormone-dependent mammary carcinoma tumors in rats at 9 mg", "type": "functional", "procedure,_shortened": "as §1"}, "Rattus norvegicus [6]": {"organism": "Rattus norvegicus", "experiment": "Initial tumor number of DMBA-induced hormone-dependent mammary carcinoma in rats at 9 mg", "type": "functional", "procedure,_shortened": "(§2)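 DMBA-induced, hormone-dependent mammary adenocarcinoma in SD rats. Rats bearing at least one tumor >140 mm² were placed in groups of ten. Compound was given sc as a single dose (mg/kg) daily Monday–Thursday and a double dose on Friday. Tumors were counted at the start and as new tumors; responses were scored as complete remission (not palpable), partial remission (≥50% reduction), no change or progression. Tumor area and body weight were recorded as % change.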"}, "Rattus norvegicus [7]": {"organism": "Rattus norvegicus", "experiment": "Percent change in DMBA-induced hormone-dependent mammary carcinoma tumor area at 4.5 mg after 28 days", "type": "functional", "procedure,_shortened": "as §2"}, "Mus musculus": {"organism": "Mus musculus", "experiment": "Predominant components of vaginal smear at a compound concentration of 500 ug was determined using vaginal cornification test; leucocytes (</= 50%), nucleated and cornified, nucleated cellscharacteristic of antiestrogens", "type": "functional, organism-based"}, "Rattus norvegicus [8]": {"organism": "Rattus norvegicus", "experiment": "Percent change in DMBA-induced hormone-dependent mammary carcinoma tumor area at 1 mg after 28 days", "type": "functional", "procedure,_shortened": "as §2"}, "[9]": {"target": "T1, Estrogen receptor (Mus musculus)", "experiment": "Antiestrogenic activity in uterotrophic test in mice at 2.5 ug (experiment 1)"}}, "data": [{"smiles": "CCCC(c1cccc(O)c1)C(CCC)c1cccc(O)c1", "note": "(stereo not given)", "values": [{"measurement": "Tumors", "setting": "Rattus norvegicus [1]", "result": 13, "unit": "%"}, {"measurement": "Tumors", "setting": "Rattus norvegicus [2]", "result": 10, "unit": "%"}, {"measurement": "Effect", "setting": "[3]", "result": 13.9}, {"measurement": "Tumors", "setting": "Rattus norvegicus [4]", "result": 23, "unit": "%"}, {"measurement": "Tumors", "setting": "Rattus norvegicus [5]", "result": 52, "unit": "%"}, {"measurement": "No. of tumors", "setting": "Rattus norvegicus [6]", "result": 22}, {"measurement": "Change", "setting": "Rattus norvegicus [7]", "result": 109, "unit": "%"}]}, {"smiles": "CCC(c1cccc(O)c1)C(CC)c1cccc(O)c1", "note": "(stereo in doubt; 20)", "values": [{"measurement": "Activity", "setting": "Mus musculus", "result": "Weak activity"}, {"measurement": "Change", "setting": "Rattus norvegicus [8]", "result": 47, "unit": "%"}, {"measurement": "% inhibition", "setting": "[9]", "result": 27, "unit": "%"}]}]}
